Source: PubChem BioAssay (The Scripps Research Institute Molecular Screening Center)
PAFAH2 inh – PAFAH2 enzyme inhibitors, primary screen, biochemical, fluorescence polarization, human; Platelet-activating factor acetylhydrolase 2, cytoplasmic (Homo sapiens), Q99487; recombinant PAFAH2, FP-rhodamine activity probe; inhibition, % at 3.39 µM; 0.99% of 340,000 active; AID 492956, 2010;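 active = inhibition above the mean over all tested compounds plus 3 SD, cut at about 30% in these data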;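 also: inhibitors block probe labeling of enzyme so polarization drops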
pPAFAH inh – pPAFAH enzyme inhibitors, primary screen, biochemical, fluorescence polarization, human; AID 463082, 2010; Platelet-activating factor acetylhydrolase (Homo sapiens), Q13093; recombinant pPAFAH, FP-rhodamine probe fluorescence polarization; 1.5% of 330,000 active; inhibition, % at 3.39 µM;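 active = inhibition above the mean inhibition across the screen plus 3 SD, cut at about 25% in these data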;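 also: inhibitors block binding of the rhodamine activity-based probe so polarization drops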
PAFAH1B3 inh – PAFAH1B3 enzyme inhibitors, primary screen, biochemical, fluorescence polarization, human; inhibition, % at 3.39 µM; recombinant PAFAH1B3, FP-rhodamine probe; Platelet-activating factor acetylhydrolase IB subunit alpha1 (Homo sapiens), Q15102; 0.28% of 340,000 active;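 active = inhibition above the screen-wide average of all tested compounds plus 3 SD, cut at about 25% in these data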
Target sequence (Q15102 whole entry, looked up): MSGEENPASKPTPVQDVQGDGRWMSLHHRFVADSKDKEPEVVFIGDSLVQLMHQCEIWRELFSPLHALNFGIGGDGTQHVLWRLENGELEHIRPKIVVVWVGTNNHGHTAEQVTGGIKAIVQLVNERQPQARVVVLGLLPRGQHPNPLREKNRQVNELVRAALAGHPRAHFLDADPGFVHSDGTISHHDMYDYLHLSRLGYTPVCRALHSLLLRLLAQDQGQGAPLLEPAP
PAFAH1B2 inh – PAFAH1B2 enzyme inhibitors, primary screen, biochemical, fluorescence polarization, human. Platelet-activating factor acetylhydrolase IB subunit alpha2 (Homo sapiens), P68402. recombinant PAFAH1B2, FP-rhodamine activity probe. inhibition, % at 3.39 µM. 1.2% of 340,000 active;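 active = inhibition above the mean of all tested compounds plus 3 SD, cut at about 24% in these data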
Target sequence (P68402 whole entry, looked up): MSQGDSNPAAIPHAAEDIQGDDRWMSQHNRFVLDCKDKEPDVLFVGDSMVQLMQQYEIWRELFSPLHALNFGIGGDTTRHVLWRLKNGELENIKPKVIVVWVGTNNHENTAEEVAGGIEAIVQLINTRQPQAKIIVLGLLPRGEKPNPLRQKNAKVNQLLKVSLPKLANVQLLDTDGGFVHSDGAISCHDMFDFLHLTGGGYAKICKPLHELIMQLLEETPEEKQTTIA
RBBP9 inh – human RBBP9 inhibitors, primary screen, biochemical, fluorescence polarization, FP-Rh probe, HTS | 0.2% of 220,000 active | recombinant RBBP9 | inhibition, % at 7.94 µM | AID 1515, 2009;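 active = inhibition above the campaign mean of all tested compounds plus 3 SD, cut at about 14% in these data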
Target sequence (O75884 whole entry, looked up): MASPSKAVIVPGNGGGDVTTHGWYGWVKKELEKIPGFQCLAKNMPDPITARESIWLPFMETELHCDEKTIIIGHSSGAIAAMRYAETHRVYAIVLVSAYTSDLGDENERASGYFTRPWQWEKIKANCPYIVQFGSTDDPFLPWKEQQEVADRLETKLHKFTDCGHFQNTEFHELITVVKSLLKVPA
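system = RBBP9 protein | input = RBBP9 at 2.5 µM in dispensed solution, before mixing | measured by = fluorescence polarization (mP), excitation 525 nm, emission 598 nm | incubation = enzyme-compound preincubation 30 min, then probe labeling 45 min, 25 °C | buffer or medium = Tris-NaCl-Pluronic buffer, pH 8.0 | compound = single dose 7.94 µM | also added = FP-Rh probe, 375 nM dispensing solution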
Each line names hits and unclear results; the compound was inactive in the other large screens. Hits are enriched below; roughly 2.7% of the tested compounds scored in any of these assays.

COC(=O)N/N=C/c1ccc(-c2ccc(Cl)cc2Cl)o1	none
CCC(OC(=O)c1nsc(Cl)c1Cl)C(=O)NCc1ccco1 (stereo unspecified)	pPAFAH inh 27
Cc1c(Cl)ccc2c1NC(=O)C21NC(CCC(N)=O)[C@H]2C(=O)N(c3ccc(Cl)cc3)C(=O)[C@H]21 (stereo partly specified)	pPAFAH inh 24.9
CC(=O)Nc1ccc(C23CC4CC(CC(C4)C2)C3)cc1	PAFAH1B2 inh 26 (no result: RBBP9 inh)
COc1cccc2cc(C(=O)OCC(=O)NC3CCCC(C)C3C)c(=O)oc12 (stereo unspecified)	none (no result: RBBP9 inh)
COc1ccc(CNC(=O)CCSCc2cccc(F)c2)cc1	pPAFAH inh 27 (no result: RBBP9 inh)
Brc1ccc(CSc2nnc(-c3cnccn3)n2Cc2ccco2)cc1	PAFAH1B2 inh 30
CN(CC(=O)Nc1ccc(F)cc1)CC(=O)N1CCCCCC1	none (no result: RBBP9 inh)
O=C(Nc1ccc(-c2csc(Nc3cccc(C(F)(F)F)c3)n2)cc1)c1cc([N+](=O)[O-])cc(C(F)(F)F)c1	PAFAH2 inh 47.7, PAFAH1B3 inh 26.5 (no result: RBBP9 inh)
COc1ccc(CCNC2=C(Cl)C(=O)N(CCc3ccccc3)C2=O)cc1OC	none
OCCSc1nnc(Nc2ccccc2)s1	pPAFAH inh 25
CC(=O)Nc1ccc(S(=O)(=O)Nc2ccc(Cc3ccncc3)cc2)cc1	pPAFAH inh 29 (no result: RBBP9 inh)
COc1ccccc1N1CCN(C(=O)c2ccc(Cn3c(=O)[nH]c4ccsc4c3=O)cc2)CC1	none
Cc1nnc(NC(=O)CCSc2ccccc2)s1	PAFAH1B2 inh 27
C/C(=N\OC(=O)c1ccc(F)cc1)c1nccs1	PAFAH2 inh 33
O=C(CSc1ccccn1)C12CC3CC(CC(C3)C1)C2	PAFAH1B2 inh 26
Cc1ccc(SCCNC(=O)c2ccccc2F)cc1	PAFAH1B2 inh 25 (no result: RBBP9 inh)
COc1ccc(-c2oc(=O)c3cc(OC)c(OC)cc3c2-c2ccc3c(c2)OCO3)cc1	pPAFAH inh 27 (no result: RBBP9 inh)
Cc1ccc(SCC(=O)OCn2nnc3ccccc3c2=O)cc1C	pPAFAH inh 30
Cc1cc(Cl)ccc1OCC(=O)Nc1ccccc1NS(=O)(=O)c1cccs1	pPAFAH inh 33
O=C(O)CCCC(=O)Nc1ccc(Br)cc1C(=O)O	PAFAH1B2 inh 27
Cn1cccc1-c1cc(C(=O)N/N=C/c2cc(Br)ccc2O)[nH]n1	pPAFAH inh 30 (no result: RBBP9 inh)
C=CCc1ccc(OC)c(OC)c1	none (no result: RBBP9 inh)
O=c1c2ccccc2[nH]c2ccc(O)cc12	pPAFAH inh 29 (no result: RBBP9 inh)
Cc1ccc(S(=O)(=O)Oc2ccc(/C=C3/C(=N)N4C(=NC3=O)SN=C4S(C)(=O)=O)cc2)cc1	PAFAH1B2 inh 50.0 (no result: RBBP9 inh)
N=C(N)c1ccc(N=Nc2c(O)ccc3c2[nH]c2ccccc23)cc1	PAFAH1B2 inh 31.3 (no result: pPAFAH inh, RBBP9 inh)
COC(=O)c1cc2c([nH]c1=O)CCCC2=O	none (no result: pPAFAH inh, RBBP9 inh)
COc1ccc(S(=O)(=O)N2CCOC2CNC(=O)C(=O)NCc2ccco2)cc1OC (stereo unspecified)	none
COc1ccc(OC)c(NC(=O)CSc2sc3c(O)cc(=O)[nH]c3c2C#N)c1	none (no result: RBBP9 inh)
COc1ccc(NC(=O)CC2Nc3cc(C)c(C)cc3NC2=O)c([N+](=O)[O-])c1 (stereo unspecified)	pPAFAH inh 26
O=[N+]([O-])c1ccccc1/C=C/CN1CCN(Cc2ccc3c(c2)OCO3)CC1	none (no result: RBBP9 inh)
Cc1cc(=O)[nH]c(Nc2ccc(N(C)C)cc2)n1	none (no result: RBBP9 inh)
CC(C)(C)NC(=O)C(=O)NNC(=O)COc1ccc(Br)cc1	PAFAH1B2 inh 31.2
COc1ccc(OC)c(Nc2ccc(Nc3cc(OC)ccc3OC)nn2)c1	pPAFAH inh 30.4
COc1ccc(NC(=O)CCN(c2ccc(OC)cc2)S(=O)(=O)c2ccc(C)c(C)c2)cc1	none (no result: pPAFAH inh, RBBP9 inh)
CCn1cc(/C=C/C(=O)Nc2ccn(Cc3c(F)c(F)c(F)c(F)c3F)n2)cn1	none
O=C(Nc1ccc(OCc2ccccc2Cl)cc1)c1cccnc1	none (no result: RBBP9 inh)
CCc1cccc2c(/C=N/NC(=O)c3cccc(S(=O)(=O)Nc4ccccc4Cl)c3)c[nH]c12	pPAFAH inh 27, PAFAH1B3 inh 31, PAFAH1B2 inh 26
O=C(CCSCCc1ccccn1)Nc1ccc(Cc2ccncc2)cc1	none
O=C(NCCCN1CCOCC1)c1ccc(Sc2cccc(Cl)c2)c([N+](=O)[O-])c1	pPAFAH inh 32
CC(N)=Nc1ccc([N+](=O)[O-])cc1	none
COc1cc(/C=C2/C(=N)N3C(=NC2=O)SN=C3S(C)(=O)=O)ccc1OS(=O)(=O)c1ccc(C)cc1	none (no result: RBBP9 inh)
CC(Sc1n[nH]c(N)n1)C(=O)C12CC3CC(CC(C3)C1)C2 (stereo unspecified)	PAFAH1B2 inh 27
COc1ccc(-c2csc(Nc3ncccc3C)n2)cc1OC	none
O=C(CSc1nnc(SCc2cccc3ccccc23)s1)N/N=C/c1c[nH]c2ccccc12	PAFAH1B2 inh 26
CC(NC(N)=O)C12CC3CC(CC(C3)C1)C2 (stereo unspecified)	PAFAH1B2 inh 26
O=C1C(CCCNC(=S)NCc2ccccc2)NC(=S)N1Cc1ccccc1 (stereo unspecified)	PAFAH1B2 inh 25.0
N#C/C(=C(/O)COC(=O)c1ccc(C#N)cc1)c1nc2ccccc2s1	pPAFAH inh 25
O=c1[nH]cnc2c1c(-c1ccccc1)cn2-c1ccc(Br)cc1	pPAFAH inh 27.3
O=C(Nc1ccc2ncccc2c1)c1cccc(Br)c1	none (no result: RBBP9 inh)
O=C(NCc1ccccc1)C(c1ccco1)N(C(=O)c1ccccn1)c1ccc(F)cc1 (stereo unspecified)	none
CC(C)C[C@@H](CNCC(=O)[C@H](CC(=O)O)NC(=O)c1[nH]cnc1C(=O)N[C@H](CN)CC(C)C)NC(=O)c1nc[nH]c1C(=O)N[C@@H](Cc1ccccc1)C(=O)O	none (no result: pPAFAH inh, RBBP9 inh)
Cc1ccc(NC(=O)c2ccc(N3CCOCC3)c([N+](=O)[O-])c2)cc1S(=O)(=O)N1CCOCC1	none
CC(=O)c1ccc(OCc2cc(C(=O)NC(C)CCn3cccn3)no2)cc1 (stereo unspecified)	none (no result: RBBP9 inh)
CN(CC(=O)NCc1ccc(F)cc1)Cc1ccc(Br)cc1	PAFAH1B2 inh 24.6 (no result: RBBP9 inh)
Cc1csc(CNc2ncnc3ccc(-c4ccccc4Cl)cc23)c1	pPAFAH inh 28.7 (no result: RBBP9 inh)
CCOC(=O)c1c(NC(=O)CSc2nnc(-c3ccncc3)n2Cc2ccco2)sc(C)c1C	none
N#Cc1c(SCC(=O)Nc2ccc(C(F)(F)F)cc2)sc2c(O)cc(=O)[nH]c12	pPAFAH inh 25.3 (no result: RBBP9 inh)
O=C(O)CCCC(=O)Nc1ccc(Br)cc1	none
O=C(Oc1ccc2ccc(O)cc2c1)c1ccccc1Cl	none (no result: pPAFAH inh, RBBP9 inh)
CCOC(=O)C(=CNc1cscc1S(=O)(=O)C(C)C)C(=O)OCC	none
Oc1cc(NCCN2CCOCC2)cc2cccnc12	PAFAH1B3 inh 54 (no result: RBBP9 inh)
NC1=NC(=O)/C(=C\c2ccco2)S1	pPAFAH inh 30
O=C(OCCN1CCCCC1)c1cccc(Cl)c1	none (no result: RBBP9 inh)
COc1ccc(NC(=O)COC(=O)CC2CC3CCC2C3)c([N+](=O)[O-])c1 (stereo unspecified)	PAFAH2 inh 54, pPAFAH inh 33
COc1ccc(-c2cc3ccccc3oc2=O)cc1NC(=O)c1ccc([N+](=O)[O-])o1	pPAFAH inh 25
Cc1ccc(/C=C2\OC(=O)c3ccccc32)cc1	none
